ROMK mod = modulates human ROMK potassium channel activity. P48048. Tet-inducible ROMK, thallium flux fluorescence; actives lie on both sides. B-score at 10 µM. 2% of 130,000 active;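 active means signal ratio slope over the read window, or its plate-corrected B-score, at least 3 SD from the plate mean, either direction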;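 further: B-score of the F/F0 ratio slope over 7 to 12 s after thallium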
Target sequence (P48048 whole entry, looked up): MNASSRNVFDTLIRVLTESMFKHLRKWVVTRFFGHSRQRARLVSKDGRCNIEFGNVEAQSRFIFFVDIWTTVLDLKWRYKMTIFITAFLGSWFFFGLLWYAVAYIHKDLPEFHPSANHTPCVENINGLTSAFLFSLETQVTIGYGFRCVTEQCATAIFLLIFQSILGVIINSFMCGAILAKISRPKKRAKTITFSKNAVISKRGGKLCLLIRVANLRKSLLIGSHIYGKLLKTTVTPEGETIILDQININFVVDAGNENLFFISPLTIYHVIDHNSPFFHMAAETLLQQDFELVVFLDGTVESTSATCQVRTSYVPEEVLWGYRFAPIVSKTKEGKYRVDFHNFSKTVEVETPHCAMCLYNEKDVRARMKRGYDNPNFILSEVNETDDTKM
WT yeast gro inh = growth inhibition of WT yeast, mitochondrial fusion screen. 2.1% of 190,000 active. mitochondrial fusion phenotypic screen, WT strain. AID 1362. inhibition, % at 10 µM; in the data active means inhibition above about 58%; tested in S. cerevisiae
RBBP9 inhibitor = blocks human serine hydrolase RBBP9. O75884. recombinant RBBP9, FP-Rh probe fluorescence polarization. inhibition, % at 7.94 µM. 0.2% of 220,000 active. AID 1515;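 active means inhibition above the campaign mean of all tested compounds plus 3 SD, cut at about 14% in these data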;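 further: plate controls were DMSO wells with RBBP9 for no effect and wells lacking RBBP9 protein for full effect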
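Test system: recombinant human RBBP9. Quantity: 2.5 µM RBBP9 dispensing solution, before mixing. Detection: FP readout at 525/598 nm. Reagent: Serine-hydrolase probe FP-Rh, 375 nM pre-mixing. Measure: % inhibition. Control set: DMSO-treated enzyme wells and wells lacking RBBP9. Buffer or medium: Tris-NaCl-Pluronic buffer, pH 8.0. Times: preincubation 30 min plus labeling 45 min at 25 °C.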
14-3-3 Bad PPI = disrupts binding of bovine 14-3-3 zeta to phospho-Bad peptide | TR-FRET 14-3-3zeta/Dy647-pBad peptide displacement, 1 h | inhibition, % at 21.7 µM | 0.71% of 220,000 active | AID 781 | P63103;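 active means inhibition above about 70%, limit read from the data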;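 further: 0% = full 14-3-3 plus peptide FRET controls and 100% = background without 14-3-3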
Target sequence (P63103 whole entry, looked up): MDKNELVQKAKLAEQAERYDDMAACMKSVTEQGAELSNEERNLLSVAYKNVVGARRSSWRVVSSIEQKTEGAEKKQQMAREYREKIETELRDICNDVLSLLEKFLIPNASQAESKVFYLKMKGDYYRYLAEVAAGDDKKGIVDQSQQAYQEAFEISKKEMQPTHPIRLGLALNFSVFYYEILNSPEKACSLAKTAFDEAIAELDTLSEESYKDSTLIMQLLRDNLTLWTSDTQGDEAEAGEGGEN
Cl transport mod = KCC2 (human) Cl- transport modulation | Q9H2X9 | KCC2 cells, thallium flux FluoZin-2 fluorescence | B-score of Tl+ flux slope (higher = more flux/activation; lower = inhibition) at 10 µM | 2.2% of 190,000 active | AID 1456;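 active means thallium flux slope and its plate-corrected score both differing from the plate sample mean at a set confidence after two filtering rounds, in either direction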;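 further: slope of fluorescence scaled to starting intensity during 10 to 20 s after thallium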
NCF1 inh = blocks human p47phox regulatory protein of NADPH oxidases. p47phox/p22phox peptide binding, fluorescence polarization, 2 h. inhibition, % at 24.7 µM. 0.53% of 220,000 active;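 active means inhibition above about 30%, limit read from the data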;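 further: 0% = p47phox with labelled peptide and 100% = labelled peptide alone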
An asterisk follows results filed as active. Only some compounds are listed: those with a hit (about 5.8% of all), similar ones and a draw of the others.

What do the screens show for `CCOC(=O)C(O)(c1ccc(N(CC)C(=O)COc2ccccc2)cc1)C(F)(F)F` (stereo not given)?
WT yeast gro inh: -2; RBBP9 inhibitor: -3; 14-3-3 Bad PPI: -18; Cl transport mod: -0.67; NCF1 inh: 10

How did c1cncc(C2CCCCN2Cc2ccc3c(c2)OCO3)c1 (stereo not given) do in these assays?
ROMK mod: -0.8; WT yeast gro inh: 9; RBBP9 inhibitor: -8; 14-3-3 Bad PPI: 71*; NCF1 inh: -17

How did CN(C)c1ccc(/C=C2\C(=O)NC(=O)N(Cc3ccc(F)cc3)C2=O)cc1 do in these assays?
ROMK mod: 0.46; RBBP9 inhibitor: -10; 14-3-3 Bad PPI: 8; Cl transport mod: -1.3; NCF1 inh: 97*

Results for CCCCn1c(O)c(/C=N/N2CCCCC2c2cccnc2)c(=O)[nH]c1=S (stereo not given) ?
WT yeast gro inh: -7; RBBP9 inhibitor: -5; 14-3-3 Bad PPI: -1; Cl transport mod: 0.017; NCF1 inh: -153

Results for Cn1c(O)c(C(=NCCc2c[nH]c3ccccc23)c2ccccc2)c(=O)n(C)c1=O ?
ROMK mod: -0.54; WT yeast gro inh: 6; RBBP9 inhibitor: -2; 14-3-3 Bad PPI: -9; Cl transport mod: -2.9; NCF1 inh: -10

What do the screens show for `CCCC/C(C)=C/[C@@H](NP(=O)(c1ccccc1)c1ccccc1)c1ccccc1`?
ROMK mod: -0.51; WT yeast gro inh: 91*; RBBP9 inhibitor: -8; 14-3-3 Bad PPI: 6; Cl transport mod: -0.58; NCF1 inh: 1

How did Cc1oc(-c2ccccc2)nc1CN1C(=O)CN=C(c2ccccc2)c2ccccc21 do in these assays?
ROMK mod: 0.21; WT yeast gro inh: 58*; RBBP9 inhibitor: -6; 14-3-3 Bad PPI: -2; Cl transport mod: -1; NCF1 inh: -4

Results for CC(=O)Cc1c[nH]c2ccccc12 ?
ROMK mod: 0.69; RBBP9 inhibitor: 0; 14-3-3 Bad PPI: -6; Cl transport mod: -0.12; NCF1 inh: -8

What do the screens show for `CC(=O)N1N=C2C3CCN(CC3)C2C1c1ccc(Br)cc1` (stereo not given)?
ROMK mod: -0.77; RBBP9 inhibitor: -8; 14-3-3 Bad PPI: 3; Cl transport mod: 0.99; NCF1 inh: -3

What do the screens show for `N#Cc1ccccc1Cn1cc(C(=O)c2ccccc2F)c2ccccc21`?
ROMK mod: 0.79; WT yeast gro inh: 46; RBBP9 inhibitor: -3; 14-3-3 Bad PPI: -2; Cl transport mod: -0.27; NCF1 inh: -8

How did Cc1ccc(C(=O)NC(O)C(Cl)(Cl)Cl)cc1 (stereo not given) do in these assays?
ROMK mod: -0.56; WT yeast gro inh: -12; RBBP9 inhibitor: -4; 14-3-3 Bad PPI: 5; Cl transport mod: 1.3; NCF1 inh: -5

How did CC(=O)N1CN2CN(C1)CN(C(C)=O)C2 do in these assays?
ROMK mod: 0.038; WT yeast gro inh: -9; RBBP9 inhibitor: 6; 14-3-3 Bad PPI: -2; Cl transport mod: 1; NCF1 inh: -10

Results for C/C(=N\N1CCCCC1c1cccnc1)c1c(O)n(C2CCCCC2)c(=S)[nH]c1=O (stereo not given) ?
WT yeast gro inh: 74*; RBBP9 inhibitor: -13; 14-3-3 Bad PPI: 4; Cl transport mod: 1.5; NCF1 inh: -180

Results for Cc1ccc(CN2C(=O)CN=C(c3ccccc3)c3ccccc32)cc1 ?
ROMK mod: -0.53; WT yeast gro inh: 13; RBBP9 inhibitor: -4; 14-3-3 Bad PPI: -27; Cl transport mod: -0.025; NCF1 inh: -1

Results for CCCCCn1c(=O)c(C(=O)Nc2ccccc2S(N)(=O)=O)c(O)c2ccccc21 ?
ROMK mod: 0.9; WT yeast gro inh: 77*; RBBP9 inhibitor: -16; 14-3-3 Bad PPI: 0; Cl transport mod: -1.5; NCF1 inh: 4

Results for CC(Cc1ccccc1)[n+]1cc(/N=C(\[O-])N(C)C)on1 (stereo not given) ?
ROMK mod: -0.22; WT yeast gro inh: 4; RBBP9 inhibitor: -2; 14-3-3 Bad PPI: 85*; NCF1 inh: 6

What do the screens show for `Cc1csc(=N)n1Cc1ccccc1`?
ROMK mod: 1; WT yeast gro inh: 6; RBBP9 inhibitor: -7; 14-3-3 Bad PPI: -13; Cl transport mod: -0.0088; NCF1 inh: -18

What do the screens show for `CCCCn1c(=O)c(C(=O)Nc2ccccc2S(N)(=O)=O)c(O)c2ccccc21`?
ROMK mod: -0.68; WT yeast gro inh: 67*; RBBP9 inhibitor: -7; 14-3-3 Bad PPI: -8; Cl transport mod: -2.3; NCF1 inh: 11

Results for Cc1oc2ccc(OC(=O)N(C)C)cc2c1C(=O)OC(C)C ?
WT yeast gro inh: 75*; RBBP9 inhibitor: 3; 14-3-3 Bad PPI: 9; Cl transport mod: -1.4; NCF1 inh: -8

Results for c1ccc(-c2[nH]c[n+](CC3CO3)c2-c2ccccc2)cc1 (stereo not given) ?
WT yeast gro inh: -7; RBBP9 inhibitor: -4; 14-3-3 Bad PPI: -16; Cl transport mod: -1.1; NCF1 inh: 31*

Results for CN1/C(=C\C=C\C2=[N+](C)c3ccc4ccccc4c3C2(C)C)C(C)(C)c2ccccc21 ?
WT yeast gro inh: 16; RBBP9 inhibitor: 132*; 14-3-3 Bad PPI: -106; Cl transport mod: -6*; NCF1 inh: -249

How did O=c1[nH]c(O)c(/C=C2/C=CC(c3cc(Cl)ccc3Cl)=N2)c(=O)[nH]1 do in these assays?
RBBP9 inhibitor: -7; 14-3-3 Bad PPI: 45; NCF1 inh: 50*

What do the screens show for `C=CCn1c(O)c(C(CC)=Nc2cccc(C(F)(F)F)c2)c(=O)[nH]c1=O`?
RBBP9 inhibitor: -7; 14-3-3 Bad PPI: -2; Cl transport mod: -1.1; NCF1 inh: -13

What do the screens show for `O=c1[nH]c(=S)n(C2CC2)c(O)c1C=Nc1ccc2c(c1)OCO2`?
ROMK mod: 0.22; RBBP9 inhibitor: -6; 14-3-3 Bad PPI: -6; Cl transport mod: -0.37; NCF1 inh: -30

What do the screens show for `O=C(O)CCC(=O)NCCC1=c2ccccc2=N/C1=C\c1c(O)n(Cc2ccc(F)cc2)c(=S)[nH]c1=O`?
ROMK mod: -0.071; RBBP9 inhibitor: -2; 14-3-3 Bad PPI: 75*; Cl transport mod: -1.9; NCF1 inh: -238

What do the screens show for `COc1ccccc1NC1(C#N)CCCCC1`?
ROMK mod: 0.84; WT yeast gro inh: -2; RBBP9 inhibitor: -3; 14-3-3 Bad PPI: -3; Cl transport mod: 1.1; NCF1 inh: -9

What do the screens show for `CN1CCc2nc(SCc3cccc(Br)c3)c(C#N)cc2C1`?
RBBP9 inhibitor: -14; 14-3-3 Bad PPI: -3; Cl transport mod: 0.26; NCF1 inh: -4

What do the screens show for `CN(C)CC1CSCCC1(O)c1ccccc1` (stereo not given)?
WT yeast gro inh: -17; RBBP9 inhibitor: -8; 14-3-3 Bad PPI: 22; NCF1 inh: -7

Results for Cc1ccccc1C1=NCC(=S)Nc2ccc(Cl)cc21 ?
ROMK mod: 1.1; WT yeast gro inh: 7; RBBP9 inhibitor: 3; 14-3-3 Bad PPI: -11; Cl transport mod: 5.7*; NCF1 inh: -17

Results for CCn1c(O)c(C(c2ccccn2)c2c(O)n(CC)c(=S)[nH]c2=O)c(=O)[nH]c1=S ?
WT yeast gro inh: 97*; RBBP9 inhibitor: -8; 14-3-3 Bad PPI: 73*; Cl transport mod: 1.2; NCF1 inh: -6
